Laboratory results taken from ChEMBL document CHEMBL1137702, “Identification of hydrolytically stable and selective P2Y(1) receptor agonists” (Eur J Med Chem, 2009).
One block for each compound: values may come before it.

How the values were obtained:
P2Y purinoceptor 1 [1] = target: T1, P2Y purinoceptor 1 (Meleagris gallopavo, UniProt P49652); experiment: Antagonist activity at turkey P2Y1 receptor expressed in human 1321N1 cells assessed as inhibition of 2-MeS-ADP-induced increase in intracellular calcium concentration by dual-excitation spectrofluorimetric analysis; type: functional, cell-based
T1 sequence (P49652 whole entry): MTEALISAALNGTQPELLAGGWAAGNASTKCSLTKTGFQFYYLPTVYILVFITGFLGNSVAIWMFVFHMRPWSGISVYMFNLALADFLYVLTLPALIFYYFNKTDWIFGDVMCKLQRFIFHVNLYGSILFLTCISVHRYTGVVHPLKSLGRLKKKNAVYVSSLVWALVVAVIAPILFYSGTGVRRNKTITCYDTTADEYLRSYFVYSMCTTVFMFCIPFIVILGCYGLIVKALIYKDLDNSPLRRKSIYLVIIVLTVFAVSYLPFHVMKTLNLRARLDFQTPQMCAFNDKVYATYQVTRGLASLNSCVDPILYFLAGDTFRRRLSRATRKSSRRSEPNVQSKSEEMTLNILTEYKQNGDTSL
Method in brief: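 Fura-2-loaded suspensions of stably transfected 1321N1 cells were assayed at 37 °C in HEPES-buffered saline pH 7.4 with 1 mM Ca2+ and Mg2+. […] [Ca2+]i was read by dual-excitation spectrofluorometry.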

[2] = Dissociation constant, pKa of the compound; type: physicochemical
[3] = Chemical stability at physiological pH at 37 deg C assessed as hydrolysis half life by 31P NMR analysis; type: physicochemical
P2Y purinoceptor 1 [4] = target: P2Y purinoceptor 1 (Rattus norvegicus, UniProt P49651); experiment: Agonist activity at rat pancreas P2Y1 receptor assessed as enhancement of insulin secretion; type: functional
Sequence of P2Y purinoceptor 1 (Rattus norvegicus, UniProt P49651) (P49651 whole entry): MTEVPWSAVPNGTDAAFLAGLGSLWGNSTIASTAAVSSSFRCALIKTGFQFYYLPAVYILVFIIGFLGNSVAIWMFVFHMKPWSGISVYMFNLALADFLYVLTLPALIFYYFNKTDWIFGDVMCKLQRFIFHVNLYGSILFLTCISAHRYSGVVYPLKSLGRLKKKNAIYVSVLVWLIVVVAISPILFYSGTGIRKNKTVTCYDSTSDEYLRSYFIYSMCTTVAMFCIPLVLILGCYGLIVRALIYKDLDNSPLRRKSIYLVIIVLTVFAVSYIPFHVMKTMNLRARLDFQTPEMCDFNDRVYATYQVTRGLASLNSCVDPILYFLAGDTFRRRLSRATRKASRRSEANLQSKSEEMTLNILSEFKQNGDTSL

[5] = Stability after 100 mins by HPLC-MS analysis in presence of calf intestine alkaline phosphatase; type: ADME; conditions: cattle, isolated protein
alkaline phosphatase = experiment: Stability assessed as drug remaining after 12 mins by HPLC-MS analysis in presence of calf intestine alkaline phosphatase; type: ADME; conditions: cattle, read-out: Stability
[6] = Chemical stability assessed as hydrolysis half life at pH 1.4 by 31P NMR analysis; type: physicochemical; conditions: buffer
P2Y purinoceptor 6 = P2Y purinoceptor 6 (Rattus norvegicus, UniProt Q63371); experiment: Agonist activity at rat P2Y6 receptor expressed in human 1321N1 cells assessed as increase in intracellular calcium concentration by dual-excitation spectrofluorimetric analysis; type: functional, cell-based
Sequence of P2Y purinoceptor 6 (Q63371 whole entry): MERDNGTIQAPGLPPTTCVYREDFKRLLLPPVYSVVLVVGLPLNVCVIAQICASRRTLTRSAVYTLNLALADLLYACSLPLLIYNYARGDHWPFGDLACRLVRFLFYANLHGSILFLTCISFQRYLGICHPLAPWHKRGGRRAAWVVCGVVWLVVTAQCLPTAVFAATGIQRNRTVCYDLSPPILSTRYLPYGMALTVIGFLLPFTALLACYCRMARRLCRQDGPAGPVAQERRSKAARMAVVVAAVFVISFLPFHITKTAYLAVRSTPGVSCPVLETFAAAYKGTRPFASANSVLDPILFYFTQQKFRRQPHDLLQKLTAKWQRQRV
Method in brief: (§1)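 1321N1 astrocytoma cells stably expressing the receptor (turkey P2Y1, human P2Y2, human P2Y4, rat P2Y6) were grown with G-418 selection. Fura-2-loaded cell suspensions were exposed at 37 °C in 10 mM HEPES-buffered saline pH 7.4 with 1 mM CaCl2 and 1 mM MgCl2. Peak [Ca2+]i rise was measured over a range of concentrations to derive EC50.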

Serum [7] = experiment: (§2) Metabolic stability in human serum assessed as hydrolysis half life at 40 mM measured for 6 days by HPLC; type: ADME, cell-free; conditions: 144 h, 40000 µM
[8] = target: T2, Ectonucleoside triphosphate diphosphohydrolase 1 (Bos taurus) (UniProt O18956); experiment: Activity of bovine spleen NTPDase 1 assessed as drug hydrolysis at 100 uM after 7 mins by malachite green colorimetric assay relative to ATP; type: tissue-based; set-up: scale not given: the % may be the effect or the level left
T2 sequence (whole entry): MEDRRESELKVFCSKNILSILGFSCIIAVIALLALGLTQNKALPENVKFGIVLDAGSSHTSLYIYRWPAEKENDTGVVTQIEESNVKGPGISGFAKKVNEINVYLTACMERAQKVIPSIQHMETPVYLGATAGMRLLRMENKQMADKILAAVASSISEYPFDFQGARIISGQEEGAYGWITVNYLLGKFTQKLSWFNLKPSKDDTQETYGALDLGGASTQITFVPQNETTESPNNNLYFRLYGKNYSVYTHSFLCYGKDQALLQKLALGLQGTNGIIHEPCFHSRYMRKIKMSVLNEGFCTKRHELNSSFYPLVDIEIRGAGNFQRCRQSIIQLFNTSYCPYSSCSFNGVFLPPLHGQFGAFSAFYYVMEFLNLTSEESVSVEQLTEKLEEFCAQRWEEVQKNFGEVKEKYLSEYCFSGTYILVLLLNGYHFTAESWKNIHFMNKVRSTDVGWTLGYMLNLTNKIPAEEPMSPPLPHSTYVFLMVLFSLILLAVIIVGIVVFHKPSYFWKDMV

[9] = target: P2Y purinoceptor 1 (Rattus norvegicus) (UniProt P49651); experiment: Agonist activity at rat pancreas P2Y1 receptor assessed as enhancement of insulin secretion relative to basal level; type: functional
Sequence of P2Y purinoceptor 1 (Rattus norvegicus) (P49651 whole entry): as the sequence (P49651 whole entry) above

[10] = Stability at 77 ug/ml after 30 mins by HPLC in presence of calf intestine alkaline phosphatase; type: ADME; conditions: cattle, isolated protein, 0.5 h
[11] = Chemical stability assessed as hydrolysis half life at 1.6 mg at pH 1.4 measured at 7 to 17 hrs interval for 5 days by HPLC-MS analysis; type: physicochemical
Method in brief: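 1.6 mg in 0.2 M HCl/KCl buffer with pH brought to 1.4, held at 37 °C. Sampled at 7–17 h intervals for 5 days by HPLC-ESI-MS on C18 with TEAA/MeOH gradient. Peak area versus time was fit to pseudo-first-order decay for t1/2.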

[12] = as §2; type: ADME, cell-free
P2Y purinoceptor 1 [13] = target: T1, P2Y purinoceptor 1; experiment: Agonist activity at turkey P2Y1 receptor expressed in human 1321N1 cells assessed as increase in intracellular calcium concentration by dual-excitation spectrofluorimetric analysis; type: functional, cell-based
Serum [14] = experiment: Metabolic stability in human serum assessed as hydrolysis half life at 0.25 mM measured for 18 hrs by HPLC; type: ADME, cell-free; conditions: 250 µM
Method in brief: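 Serum from healthy-donor whole blood (12 h at 4 °C, spun 1500 × g for 15 min, stored at −80 °C) was diluted 1:3 in RPMI-1640 and incubated with the nucleotide at 37 °C. Samples were acid-quenched (0.6 M HCl), spun, neutralised with 4 M KOH and freeze-dried. They were run on C18 HPLC with a KH2PO4 pH 4.5/acetonitrile gradient. t1/2 came from the change in peak integration over time.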

P2Y purinoceptor 2 = P2Y purinoceptor 2 (Homo sapiens, UniProt P41231); experiment: Agonist activity at human P2Y2 receptor expressed in human 1321N1 cells assessed as increase in intracellular calcium concentration by dual-excitation spectrofluorimetric analysis; type: functional, cell-based; method in brief: as §1
Sequence of P2Y purinoceptor 2 (P41231 whole entry): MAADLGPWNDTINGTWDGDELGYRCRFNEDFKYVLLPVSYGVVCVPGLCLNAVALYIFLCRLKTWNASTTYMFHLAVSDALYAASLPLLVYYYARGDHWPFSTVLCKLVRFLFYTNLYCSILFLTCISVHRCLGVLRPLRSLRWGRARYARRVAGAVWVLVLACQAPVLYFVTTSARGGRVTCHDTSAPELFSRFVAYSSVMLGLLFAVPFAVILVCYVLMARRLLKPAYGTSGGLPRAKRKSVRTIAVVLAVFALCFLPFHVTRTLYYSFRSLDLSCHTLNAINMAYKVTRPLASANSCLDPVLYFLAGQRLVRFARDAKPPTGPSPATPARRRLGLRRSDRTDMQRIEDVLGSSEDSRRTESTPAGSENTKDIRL

P2Y purinoceptor 4 = P2Y purinoceptor 4 (Homo sapiens, UniProt P51582); experiment: Agonist activity at human P2Y4 receptor expressed in human 1321N1 cells assessed as increase in intracellular calcium concentration by dual-excitation spectrofluorimetric analysis; type: functional, cell-based; method in brief: as §1
Sequence of P2Y purinoceptor 4 (P51582 whole entry): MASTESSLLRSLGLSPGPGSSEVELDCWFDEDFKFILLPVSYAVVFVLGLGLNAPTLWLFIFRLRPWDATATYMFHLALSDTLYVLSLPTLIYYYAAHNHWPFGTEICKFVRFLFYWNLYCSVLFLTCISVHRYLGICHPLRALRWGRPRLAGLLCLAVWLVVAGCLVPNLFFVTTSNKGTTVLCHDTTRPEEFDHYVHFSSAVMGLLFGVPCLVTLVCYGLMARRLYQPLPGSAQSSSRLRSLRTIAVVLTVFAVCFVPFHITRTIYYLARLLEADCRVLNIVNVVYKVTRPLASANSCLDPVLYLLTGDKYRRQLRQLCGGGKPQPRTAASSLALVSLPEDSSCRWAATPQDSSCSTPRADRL

Structure (SMILES): BP(=O)(OC[C@H]1O[C@@H](n2cnc3c(N)ncnc32)[C@H](O)[C@@H]1O)OP(=O)(O)CP(=O)(O)O (some centres undefined)
EC50 (P2Y purinoceptor 1 [1]): Not Active

Structure (SMILES): CSc1nc(N)c2ncn([C@@H]3O[C@H](COP(=O)(O)OP(=O)(O)O)[C@@H](O)[C@H]3O)c2n1
pKa [2]: 6.5

Structure (SMILES): BP(=O)(OC[C@H]1O[C@@H](n2cnc3c(N)ncnc32)[C@H](O)[C@@H]1O)OP(=O)(O)CP(=O)(O)O (single isomer, unassigned; diastereomer B)
Stability [10]: Stable
half-life [11]: 19 h

Structure (SMILES): BP(=O)(OC[C@H]1O[C@@H](n2cnc3c(N)nc(SC)nc32)[C@H](O)[C@@H]1O)OP(=O)(O)OP(=O)(O)O (single isomer, unassigned; diastereomer B)
Activity [8]: 59%

Structure (SMILES): Nc1ncnc2c1ncn2[C@@H]1O[C@H](COP(=O)(O)OP(=O)(O)OP(=O)(O)O)[C@@H](O)[C@H]1O [ADENOSINE TRIPHOSPHATE]
t1/2 (Serum [7]): 7.7 h
t1/2 (Serum [14]): 3.6 h

Structure (SMILES): O=c1ccn([C@@H]2O[C@H](COP(=O)(O)OP(=O)(O)OP(=O)(O)O)[C@@H](O)[C@H]2O)c(=O)[nH]1 [URIDINE TRIPHOSPHATE]
EC50 (P2Y purinoceptor 2): 640 nM
EC50 (P2Y purinoceptor 4): 480 nM

Next, values leading:

half-life [3]: 1400 h
EC50 (P2Y purinoceptor 1 [4]): 28 nM
Stability [5]: Unstable
remaining at 0.2 h (alkaline phosphatase): 40%
half-life [6]: 5.9 h
Structure (SMILES): BP(=O)(OC[C@H]1O[C@@H](n2cnc3c(N)nc(SC)nc32)[C@H](O)[C@@H]1O)OP(=O)(O)OP(=O)(O)O (single isomer, unassigned; diastereomer A) [listing 1 of 2 here]

EC50 (P2Y purinoceptor 6; 1321-n1): Not Active
Stability (Serum [7]): Stable
Structure (SMILES): BP(=O)(OC[C@H]1O[C@@H](n2cnc3c(N)nc(SC)nc32)[C@H](O)[C@@H]1O)OP(=O)(O)CP(=O)(O)O (single isomer, unassigned; diastereomer A)

Activity [8]: 14%
fold change (FC) [9]: 9
Structure (SMILES): BP(=O)(OC[C@H]1O[C@@H](n2cnc3c(N)nc(SC)nc32)[C@H](O)[C@@H]1O)OP(=O)(O)OP(=O)(O)O (single isomer, unassigned; diastereomer A) [listing 2 of 2 here]

Stability [10]: Stable
half-life [11]: 14.5 h
half-life at 40000 µM [12]: 71.9 h
EC50 (P2Y purinoceptor 1 [13]): 17200 nM
Structure (SMILES): BP(=O)(OC[C@H]1O[C@@H](n2cnc3c(N)nc(SC)nc32)[C@H](O)[C@@H]1O)OP(=O)(O)CP(=O)(O)O (single isomer, unassigned; diastereomer B)

EC50 (P2Y purinoceptor 1 [13]): 100 nM
Structure (SMILES): Nc1ncnc2c1ncn2[C@@H]1O[C@H](COP(=O)(O)OP(=O)(O)O)[C@@H](O)[C@H]1O [ADENOSINE DIPHOSPHATE]

EC50 (P2Y purinoceptor 6; read-out: EC50): 200 nM
Structure (SMILES): O=c1ccn([C@@H]2O[C@H](COP(=O)(O)OP(=O)(O)O)[C@@H](O)[C@H]2O)c(=O)[nH]1 [URIDINE_DIPHOSPHATE]
